Measurements from the RNAGym collection of RNA variant scans (doi:10.1126/science.aae0568).
Fewer inactive variants are shown than the library holds.

B1: tRNA (parent)
chain: GUUCCGUUGGCGUAAUGGUAACGCGUCUCCCUCCUAAGGAGAAGACUGCGGGUUCGAGUCCCGUACGGAACG

Variants of: B1
Assay: yeast fitness relative to wild type (ratio to wild type); higher = fitter; tRNA-Arg(CCU), competitive growth, 37 C, YPD
In short: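 Amplicons of the tRNA-Arg(CCU) gene were sequenced, 100-nucleotide paired-end, from the start population and from each end population of a pooled yeast competition. The competition, in six parallel replicates, lasted 24 hours in YPD at 37°C. Fitness relative to wild type was calculated from changes in genotype frequencies. Genotypes had to have ≥ 100 starting reads, and estimates < 0.5 were set to 0.5.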

Variant | yeast fitness
U16C C46G C49U | 0.731
A15U U64A | 0.709
U16A C34U | 0.663
U16A G17C A43U A45C C46A | 0.613
U16A C55A | 0.699
A15U U16A A21C C33G | 0.558
U16C C24G U32A G56A | 0.544
A15U G23C C33A G63A | ≤ 0.5
U16C A20U C30U G39C A45G A69C | 0.592
U16A G17C A43U A45C C46A C62G | ≤ 0.5
U16A C27G | 0.548
U16C C29U C62U | 0.508
U16A C24U C62U | 0.692
A15U G25A C27A C33U | 0.512
A15U G68C | 0.671
U16C C22U A40G A43U C46G C49G C62U | 0.55
A15U C49G A70G | 0.576
A15U G63A | 0.675
A15U U35A A43U C46U | 0.695
U16A U32C C34U | ≤ 0.5
U16C C31G | 0.838
U16C C33U A57G G63C | ≤ 0.5
U16A G39C | 0.646
A15U G17A U53C C66U A69U | ≤ 0.5

Variant | yeast fitness
A15U G52A C61G | 0.596
U16A C60U | 0.805
U16A C33U A45G C49A U53A | ≤ 0.5
U16C C24U U53C C60G | 0.559
U16A C33A C34A C62A | ≤ 0.5
U16C C33G G39C A69C | ≤ 0.5
U16A A21U G23C U47C | ≤ 0.5
U16C C30U C46A | 0.768
A15U U19A A20G A40U A43U | 0.542
U16A C22U G48A | 0.631
U16C A36G G68A | 0.556
A15U C49G G68C | ≤ 0.5
U16A C22A | 0.941
U16A C22G | 0.989
U16A C22U | 0.773
U16A G67A | 0.926
U16A G67U | 0.85
U16A A21C A45U C60U G67C | ≤ 0.5
A15U G18C G23C C24G | ≤ 0.5
U16A G39A C46U A57U G67A | ≤ 0.5
U16A U32C A42U | 0.637
U16A C30G A57U | ≤ 0.5
A15U C49U | 0.731
A15U G38C G39A A43C C61U | ≤ 0.5

Variant | yeast fitness
U16A A37G G44A A69U | ≤ 0.5
U16A G17A C22G C61U | ≤ 0.5
U16C C24U C29A U32A C46G A57C | 0.522
U16C C30U C34G C49A A70U | ≤ 0.5
A15U C46G C61A | 0.51
U16A A21G C27G G68C | ≤ 0.5
A15U G18C C24G C46A U64C A69G | 0.513
U16C C34G G44A A65U | ≤ 0.5
U16A A21G C34U | ≤ 0.5
A15U G51C | 0.555
A15U G51A | 0.722
U16C A20U C24U C49A | ≤ 0.5
U16A G48C C55G G67C A70U | 0.604
U16A C24G C46U G50C C55U A57U C62G A70U | ≤ 0.5
U16A C24U C61G A65G | ≤ 0.5
U16A C31A G51A | 0.552
U16A C27U G38A | ≤ 0.5
A15U C62A | 0.624
A15U U16A C22G C60U | ≤ 0.5
U16A C30G C34G A42U G52A A57C A65G | ≤ 0.5
U16A G58C | 0.963
U16C A42C A65U | 0.585
U16A A57U A69U | 0.526
U16C C22G C27G U53C C61A G68A | ≤ 0.5

Variant | yeast fitness
A15U G23C C33A | ≤ 0.5
U16A G17A C66G A70U | 0.634
U16C C29U G63A | 0.527
U16A C49U G67A | 0.67
A15U U32A G44A A65C | ≤ 0.5
U16A C27G A36U | ≤ 0.5
A15U U26A C31A G67U | ≤ 0.5
U16C A40U A57C A70U | 0.585
U16C C31G G39A A57U | 0.692
U16A C24U | 1.06
U16A G39A C46U A57U C66U | ≤ 0.5
A15U U47A G63A | ≤ 0.5
U16A C34A A40U | ≤ 0.5
U16A C30G G44C A65C | ≤ 0.5
A15U U32A C33G U53A | ≤ 0.5
U16A C24G C49G U53C | ≤ 0.5
U16C A57U | 0.686
U16A G50C C66G | ≤ 0.5
U16C A37G A42C G67A | ≤ 0.5
U16A G56A | 0.875
U16A C46U G51C | 0.769
U16A G25A C49A | ≤ 0.5
A15U C46U C66U A69G | ≤ 0.5
U16A A43U C62G C66A A69C | ≤ 0.5

Variant | yeast fitness
A15U G56A C61G C66U | ≤ 0.5
U16A A42C | 0.854
U16A C29G C30U A40U | ≤ 0.5
A15U G18A A42U | 0.567
U16A A57U C66U | 0.528
U16A A20U U35C G39C A42C G48A | ≤ 0.5
A15U G38C G39A A43C C60G A65C | 0.559
U16A C60G C61G G68C | ≤ 0.5
A15U U19A A20G G41A C60G A65G | ≤ 0.5
U16A A20G C29G C30U A40U A70G | ≤ 0.5
U16A C62U A69G | 0.922
A15U U53A C62A | ≤ 0.5
A15U U19A A20G A40U A43U C60G C62U | 0.518
U16C A37C C55G C62U | ≤ 0.5
A15U U53C | 0.71
A15U U53G | 0.539
U16C C46G G56A | 0.748
U16A U19A A69C | 0.747
U16A A37U G56A C62A A69G | ≤ 0.5
U16A A21U A42U | 0.591
U16A G44C | 0.751
U16A G44A | 0.999
A15U G48A | 0.763
U16A C31A A69U | 0.62

Variant | yeast fitness
U16A G58A G67U | ≤ 0.5
A15U U16A | 0.705
A15U U16C | 0.893
A15U C66U A69U | 0.566
U16A C31A C33G G38A C66U | ≤ 0.5
U16A A43C | 0.906
U16A C30A A42C | 0.558
U16A C60A C62U | 0.609
A15U C46G C55A A69U | ≤ 0.5
A15U C60G C66G | ≤ 0.5
U16A A37U | 0.739
U16A A37G | 0.79
U16C A40G C46A | 0.712
U16A C30G A37C | ≤ 0.5
A15U G56A | 0.727
U16A C24U G44C C61U C66U | ≤ 0.5
U16A C34U U54C | ≤ 0.5
A15U G23A C34A C49G A57G | 0.57
U16A A21G C34A C49G C62U | ≤ 0.5
A15U U59C C62A | ≤ 0.5
U16A U35A A57G C62G | ≤ 0.5
U16A C60G G67A | ≤ 0.5
A15U G23A A45G | ≤ 0.5
U16A G50C A65G | ≤ 0.5

Variant | yeast fitness
U16C C31U C33A C34G U35A G52A G67A | ≤ 0.5
U16A A37C C55U | ≤ 0.5
A15U G18A C27A | 1.03
U16C C29G | 0.619
U16C A43G U59C | 0.609
U16A C55U U59A A65C | ≤ 0.5
U16A G23A C33A | 0.644
U16A G25C G48A U59A | ≤ 0.5
U16C C46U A69C | 0.783
A15U U19A G41C C55G C66G | ≤ 0.5
U16C C29G C60U | 0.638
U16A G23C C29U C31G | ≤ 0.5
A15U G41C G56C | ≤ 0.5
A15U C46A U59C | ≤ 0.5
U16A G18C G48C | 0.646
U16A A20U C24G C31A C33G C61A G67C | ≤ 0.5
U16C A70U | 0.902
U16C A40U G52A C55A G56C | ≤ 0.5
A15U U19G C27A U28A | 0.578
A15U C46G C61A A70U | ≤ 0.5
U16C A21C A37G A69G A70G | ≤ 0.5
U16A G50C C55U U59G C66U G67A | ≤ 0.5
A15U G23A C49G | 0.583
